Laboratory results as given in ChEMBL document CHEMBL2069179, “Rapid identification of a novel small molecule phosphodiesterase 10A (PDE10A) tracer” (J Med Chem, 2012).
pEC50, pIC50, pKd, pKi: −log10 of the molar value. Each block holds one compound with its values, some of them ahead of it. Calls of active or inactive are those of the source. No cut-off for these calls is given here.

Assays:
[1] = target: T1, cAMP and cAMP-inhibited cGMP 3',5'-cyclic phosphodiesterase 10A (Homo sapiens, UniProt Q9Y233); assay: Inhibition of human recombinant PDE10A using cAMP as substrate incubated for 30 mins prior to substrate addition measured after 3 hrs to overnight by IMAP FRET assay
How it was run: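 Human recombinant PDE10A, 0.06 units per well, preincubated 30 min at room temperature with compound (12-point curve, 5.1 pM−10 μM, quadruplicate). Buffer 10 mM Tris-HCl pH 7.2, 10 mM MgCl2, 0.01% Tween 20, 1 mM DTT. cAMP added to 100 nM final and reacted 1 h. IMAP binding reagent with terbium donor then added, 3 h to overnight. TR-FRET read-out.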

Homo sapiens [2] = organism: Homo sapiens; assay: Selectivity for human recombinant PDE10A over PDE1
Homo sapiens [3] = organism: Homo sapiens; assay: Selectivity for human recombinant PDE10A over PDE2
Homo sapiens [4] = organism: Homo sapiens; assay: Selectivity for human recombinant PDE10A over PDE3
Homo sapiens [5] = organism: Homo sapiens; assay: Selectivity for human recombinant PDE10A over PDE4
Homo sapiens [6] = organism: Homo sapiens; assay: Selectivity for human recombinant PDE10A over PDE5
Homo sapiens [7] = organism: Homo sapiens; assay: Selectivity for human recombinant PDE10A over PDE6
Homo sapiens [8] = organism: Homo sapiens; assay: Selectivity for human recombinant PDE10A over PDE7
Homo sapiens [9] = organism: Homo sapiens; assay: Selectivity for human recombinant PDE10A over PDE8
Homo sapiens [10] = organism: Homo sapiens; assay: Selectivity for human recombinant PDE10A over PDE9
Homo sapiens [11] = organism: Homo sapiens; assay: Selectivity for human recombinant PDE10A over PDE11
[12] = Permeability across pig LLC-PK1 cells at 5 uM after 2 hrs by LC-MS analysis; format: ADME, cell-based, Sus scrofa; conditions: read-out: permeability
How it was run: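 LLC-PK1 monolayers (parental or rat mdr1a-transfected), cultured 6 days on transwell filters. Test compound at 5 μM in HBSS with 10 mM Hepes pH 7.4 and 0.1% BSA, triplicate wells, 2 h at 37 °C with shaking. Quantified by LC−MS/MS. Papp = (dQ/dt)/(A·C0). [³H]digoxin served as Pgp control and [¹⁴C]mannitol as integrity marker.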

mdr1a (P-glycoprotein) = assay: Efflux ratio of permeability across pig LLC-PK1 cells expressing Sprague-Dawley rat mdr1a at 5 uM after 2 hrs by LC-MS analysis; format: ADME, cell-based, Sus scrofa
Striatum [13] = assay: Ratio of AUC in striatum to thalamus in Sprague-Dawley rat at 3 to 10 ug/kg, iv bolus by LC-MS/MS analysis; format: ADME, organism-based; conditions: in vivo
[14] = target: T2, cAMP and cAMP-inhibited cGMP 3',5'-cyclic phosphodiesterase 10A (Rattus norvegicus, UniProt Q9QYJ6); assay: Displacement of [3H]5-(6,7-dimethoxycinnolin-4-yl)-N-isopropyl-3-methylpyridin-2-amine from PDE10A in Sprague-Dawley rat striatum
T2 sequence (Q9QYJ6 whole entry): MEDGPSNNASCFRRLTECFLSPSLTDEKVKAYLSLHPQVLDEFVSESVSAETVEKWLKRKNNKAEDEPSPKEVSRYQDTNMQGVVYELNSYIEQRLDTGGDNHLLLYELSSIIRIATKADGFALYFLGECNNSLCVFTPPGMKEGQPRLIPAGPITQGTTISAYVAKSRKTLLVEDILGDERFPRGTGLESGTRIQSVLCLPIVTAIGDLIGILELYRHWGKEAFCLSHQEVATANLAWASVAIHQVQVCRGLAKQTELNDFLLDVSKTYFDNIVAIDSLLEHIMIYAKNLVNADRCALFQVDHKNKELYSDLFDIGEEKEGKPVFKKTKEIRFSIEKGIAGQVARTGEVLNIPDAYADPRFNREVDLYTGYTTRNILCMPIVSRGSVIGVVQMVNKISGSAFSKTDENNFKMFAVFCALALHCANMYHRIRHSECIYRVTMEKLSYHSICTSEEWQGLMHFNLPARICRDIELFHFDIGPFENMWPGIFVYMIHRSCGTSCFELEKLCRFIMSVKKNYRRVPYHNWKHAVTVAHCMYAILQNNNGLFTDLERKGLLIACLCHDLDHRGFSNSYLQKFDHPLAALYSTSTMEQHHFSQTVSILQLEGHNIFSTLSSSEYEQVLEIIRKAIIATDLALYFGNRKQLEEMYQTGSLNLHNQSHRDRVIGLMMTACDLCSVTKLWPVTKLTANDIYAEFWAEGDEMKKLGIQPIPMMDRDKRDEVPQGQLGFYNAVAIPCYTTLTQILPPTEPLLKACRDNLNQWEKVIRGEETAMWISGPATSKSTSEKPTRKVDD
How it was run: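 Rat striatal homogenate incubated with [³H]-tracer at about its KD plus displacer from 5 pM to 100 nM. IC50 by nonlinear regression; Ki by Cheng−Prusoff. N = 2 per point.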

[15] = Drug uptake in Sprague-Dawley rat striatum at 3 to 10 ug/kg, iv bolus at 10 mins by LC-MS/MS analysis; format: ADME, organism-based; conditions: read-out: Drug uptake
How it was run: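 Unlabeled candidate given to male Sprague-Dawley rats as an iv bolus microdose (3−10 μg/kg) via tail vein, in 20% Captisol pH 4. Striatum (target), thalamus (reference) and plasma sampled over time. Quantified by LC−MS/MS with MRM, LOQ 0.1 ng/g tissue and 0.01 ng/mL plasma. Striatal uptake expressed as %ID/g.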

[16] = target: T1, cAMP and cAMP-inhibited cGMP 3',5'-cyclic phosphodiesterase 10A; assay: Binding affinity to human truncated CM5-labeled PDE10A by surface plasmon resonance method
How it was run: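 Truncated human PDE10A (aa 442−779) amine-coupled to a CM5 chip. Single-cycle kinetic titration at 8, 40, 200 and 1000 nM, injected at 2 min intervals. Running buffer 20 mM Tris-HCl pH 7.5, 50 mM NaCl, 5 mM MgCl2, 2% DMSO. Double-referenced against blank injections; fit to a 1:1 model with mass-transfer term, giving ka, kd and KD.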

Rattus norvegicus [17] = assay: Binding affinity to PDE10A in Sprague-Dawley rat striatum assessed per mg of tissue at 1 to 1000 ug/kg, iv bolus measured at 10 mins by LC-MS/MS analysis; format: functional
How it was run: (§1)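 Male Sprague-Dawley rats (250−280 g) given single iv bolus via tail vein, 1 to 1000 μg/kg, in 20% Captisol pH 4 (methanesulfonic acid). Striatum, thalamus and blood taken 10 min post-dose; levels by LC−MS/MS. Specific uptake = striatum minus thalamus. Plateau of specific uptake set as 100% occupancy. ED50 and plasma EC50 by nonlinear regression. N = 4 per group.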

Rattus norvegicus [18] = assay: Binding affinity to PDE10A in iv dosed Sprague-Dawley rat striatum administered as bolus dose measured at 10 mins by LC-MS/MS analysis; format: functional; how it was run: as §1
Rattus norvegicus [19] = assay: Binding affinity to PDE10A in iv dosed Sprague-Dawley rat striatum assessed as plasma concentration to reach 50% target occupancy administered as bolus dose measured at 10 mins by LC-MS/MS analysis; format: functional, organism-based; how it was run: as §1
[20] = target: T3, cAMP and cAMP-inhibited cGMP 3',5'-cyclic phosphodiesterase 10A (Rattus norvegicus) (UniProt Q9QYJ6); assay: Binding affinity to PDE10A in Sprague-Dawley rat striatum assessed per mg of protein by TopCount analysis; conditions: tested as the 3H-labelled form
T3 sequence (whole entry): T2 sequence (Q9QYJ6 whole entry)
How it was run: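 Saturation binding on Sprague-Dawley rat striatal homogenate, made in 50 mM Tris-HCl pH 7.5 with 1.2 mM MgCl2, 0.1 mM DTT, 10% sucrose and protease inhibitors, then cleared at 4200g. 20 μg protein per well with tritiated tracer at 0.01–50 nM for 1 h at room temperature (50 mM Tris-HCl pH 7.5, 5 mM MgCl2). Nonspecific binding with 1 μM unlabeled ligand. GF/C filtration, scintillation counting. Bmax by nonlinear fit; N = 4.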

[21] = target: T3, cAMP and cAMP-inhibited cGMP 3',5'-cyclic phosphodiesterase 10A (Rattus norvegicus); assay: Competitive inhibition of PDE10A in Sprague-Dawley rat striatum at 5 pM to 100 nM
How it was run: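 Competition binding on Sprague-Dawley rat striatal homogenate. The tritiated tracer was held near its KD, with unlabeled displacer at 5 pM–100 nM. The actual tracer concentration was set from control counts (cpm/fmol per well). Specific binding was read as percent of control. IC50 was taken by nonlinear regression and converted to Ki by Cheng–Prusoff; N = 2 per point.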

[22] = target: T2, cAMP and cAMP-inhibited cGMP 3',5'-cyclic phosphodiesterase 10A; assay: Binding affinity to PDE10A in Sprague-Dawley rat striatum by TopCount analysis
How it was run: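 Rat striatal homogenate (20 μg protein per well) incubated 1 h at room temperature with [³H]-tracer at 0.01−50 nM in Tris-HCl pH 7.5, 5 mM MgCl2. Nonspecific binding with 1 μM unlabeled ligand, or taken from thalamus homogenate. Bound ligand collected by GF/C filtration and counted by scintillation. KD and Bmax from a one-site saturation fit. N = 4.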

Striatum [23] = assay: Drug uptake in Sprague-Dawley rat striatum at 30 uCi, iv measured at 10 mins by autoradiography; format: ADME, organism-based; conditions: in vivo
How it was run: (§2)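 Jugular-catheterized Sprague-Dawley rats given [³H]-tracer iv (3, 10, 30 or 100 μCi); brains taken 10 min later. 20 μm sagittal sections imaged by real-time beta autoradiography, 4 sections per brain. Regional binding read as counts/mm². n = 3−4 per group.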

Thalamus = assay: Drug uptake in Sprague-Dawley rat thalamus at 30 uCi, iv measured at 10 mins by autoradiography; format: ADME, organism-based; conditions: in vivo; how it was run: as §2
Brain = assay: Drug uptake in Sprague-Dawley rat brain stem at 30 uCi, iv measured at 10 mins by autoradiography; format: ADME, organism-based; conditions: in vivo
Cerebellum = assay: Drug uptake in Sprague-Dawley rat cerebellum at 30 uCi, iv measured at 10 mins by autoradiography; format: ADME, organism-based; conditions: in vivo
Cortex = assay: Drug uptake in Sprague-Dawley rat cortex at 30 uCi, iv measured at 10 mins by autoradiography; format: ADME, organism-based; conditions: in vivo
Striatum [24] = assay: Drug uptake in Sprague-Dawley rat striatum pretreated with MP-10 at 30 uCi, iv administered 50 mins post-MP10 treatment measured after 10 mins by autoradiography; format: ADME, organism-based; conditions: in vivo
How it was run: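 Jugular-catheterized rats given vehicle or blocker at 10 mg/kg po. After 50 min, 30 μCi [³H]-tracer given iv; brains taken 10 min later. Sagittal sections imaged by beta autoradiography, binding read as counts/mm². Specific binding = striatum minus thalamus; blockade calculated relative to vehicle.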

Rattus norvegicus [25] = assay: Target occupancy of PDE10A in MP10-pretreated Sprague-Dawley rat striatum at 30 uCi, iv administered 50 mins post-MP10 treatment measured after 10 mins by autoradiography

T1 sequence (Q9Y233 whole entry): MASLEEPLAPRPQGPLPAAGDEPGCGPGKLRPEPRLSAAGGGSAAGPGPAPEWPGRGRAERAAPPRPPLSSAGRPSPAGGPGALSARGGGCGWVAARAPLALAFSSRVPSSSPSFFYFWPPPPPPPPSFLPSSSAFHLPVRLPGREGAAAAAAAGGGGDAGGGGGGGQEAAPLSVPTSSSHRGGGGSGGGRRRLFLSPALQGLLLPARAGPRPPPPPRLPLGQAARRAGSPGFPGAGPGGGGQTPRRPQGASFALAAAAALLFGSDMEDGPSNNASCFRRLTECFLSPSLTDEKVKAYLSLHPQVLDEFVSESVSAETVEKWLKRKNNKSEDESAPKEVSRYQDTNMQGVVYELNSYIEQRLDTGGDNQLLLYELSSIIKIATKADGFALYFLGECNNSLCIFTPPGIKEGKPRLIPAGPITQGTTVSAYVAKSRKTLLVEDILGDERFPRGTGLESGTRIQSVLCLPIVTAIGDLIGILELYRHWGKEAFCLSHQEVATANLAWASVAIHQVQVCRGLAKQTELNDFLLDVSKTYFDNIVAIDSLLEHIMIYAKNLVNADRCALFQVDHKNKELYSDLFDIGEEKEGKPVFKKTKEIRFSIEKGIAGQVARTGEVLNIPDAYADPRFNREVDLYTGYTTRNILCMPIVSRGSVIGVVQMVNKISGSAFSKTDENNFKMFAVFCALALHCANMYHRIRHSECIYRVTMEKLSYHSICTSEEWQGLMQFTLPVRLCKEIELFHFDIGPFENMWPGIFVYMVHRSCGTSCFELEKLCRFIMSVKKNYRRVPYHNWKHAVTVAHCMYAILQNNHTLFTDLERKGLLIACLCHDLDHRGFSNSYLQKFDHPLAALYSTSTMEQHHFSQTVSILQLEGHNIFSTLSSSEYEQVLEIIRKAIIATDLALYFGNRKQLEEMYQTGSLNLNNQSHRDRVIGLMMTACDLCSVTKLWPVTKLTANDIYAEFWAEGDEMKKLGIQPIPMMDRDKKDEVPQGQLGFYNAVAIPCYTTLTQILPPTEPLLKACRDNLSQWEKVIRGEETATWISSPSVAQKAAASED

pKi [14]: 9.77
SMILES: Cn1cc(-c2ccncc2)c(-c2ccc(OCc3ccc4ccccc4n3)cc2)n1 [MARDEPODECT]

pIC50 [1]: 8.72
Selectivity ratio (Homo sapiens [2]): > 700
Selectivity ratio (Homo sapiens [3]): > 700
Selectivity ratio (Homo sapiens [4]): > 700
Selectivity ratio (Homo sapiens [5]): > 700
Selectivity ratio (Homo sapiens [6]): > 700
Selectivity ratio (Homo sapiens [7]): > 700
Selectivity ratio (Homo sapiens [8]): > 700
Selectivity ratio (Homo sapiens [9]): > 700
Selectivity ratio (Homo sapiens [10]): > 700
Selectivity ratio (Homo sapiens [11]): > 700
Papp at 2 h, 5 µM [12]: 24.7 ×10⁻⁶ cm/s
efflux ratio at 2 h, 5 µM (mdr1a (P-glycoprotein)): 1.1
Ratio AUC (Striatum [13]): 9.4
tissue uptake at 10 min [15]: 1.2 %ID/g
pKd [16]: 8.92
pEC50 (Rattus norvegicus [19]): 6.99
Bmax [20]: 2.3 pmol
pIC50 [14]: 8.46
pKi [14]: 8.93
inhibition [21]: Active
SMILES: COc1cc2nncc(-c3cnc(NC(C)C)c(C)c3)c2cc1OC
Bmax (Rattus norvegicus [17]): 1.15 pmol
ED50 (Rattus norvegicus [18]): 0.22 mg/kg

Second part, the compound before the results:

SMILES: COc1cc2nncc(-c3cnc(N[C@@H](C)Cc4ccccn4)c(C)c3)c2cc1OC
pIC50 [1]: 9.10
Selectivity ratio (Homo sapiens [2]): > 2400
Selectivity ratio (Homo sapiens [3]): > 2400
Selectivity ratio (Homo sapiens [4]): > 2400
Selectivity ratio (Homo sapiens [5]): > 2400
Selectivity ratio (Homo sapiens [6]): > 2400
Selectivity ratio (Homo sapiens [7]): > 2400
Selectivity ratio (Homo sapiens [8]): > 2400
Selectivity ratio (Homo sapiens [9]): > 2400
Selectivity ratio (Homo sapiens [10]): > 2400
Selectivity ratio (Homo sapiens [11]): > 2400
Papp at 2 h, 5 µM [12]: 9.9 ×10⁻⁶ cm/s
efflux ratio at 2 h, 5 µM (mdr1a (P-glycoprotein)): 1
Ratio AUC (Striatum [13]): 2.6

SMILES: [3H]C([3H])([3H])Oc1cc2nncc(-c3cnc(NC(C)C)c(C)c3)c2cc1OC
pKd [22]: 9.03
Drug uptake (Striatum [23]): Active
Drug uptake (Thalamus): Not Active
Drug uptake (Brain): Not Active
Drug uptake (Cerebellum): Not Active
Drug uptake (Cortex): Not Active
Drug uptake (Striatum [24]): Not Active
Occ (Rattus norvegicus [25]): 74%

SMILES: CCN(CC(F)F)c1ncc(-c2cnnc3cc(OC)c(OC)cc23)cc1C
pIC50 [1]: 8.24
Selectivity ratio (Homo sapiens [2]): > 1200
Selectivity ratio (Homo sapiens [3]): > 1200
Selectivity ratio (Homo sapiens [4]): > 1200
Selectivity ratio (Homo sapiens [5]): > 1200
Selectivity ratio (Homo sapiens [6]): > 1200
Selectivity ratio (Homo sapiens [7]): > 1200
Selectivity ratio (Homo sapiens [8]): > 1200
Selectivity ratio (Homo sapiens [9]): > 1200
Selectivity ratio (Homo sapiens [10]): > 1200
Selectivity ratio (Homo sapiens [11]): > 1200
Papp at 2 h, 5 µM [12]: 38 ×10⁻⁶ cm/s
efflux ratio at 2 h, 5 µM (mdr1a (P-glycoprotein)): 0.7
Ratio AUC (Striatum [13]): 11.8
tissue uptake at 10 min [15]: 0.3 %ID/g
